Laboratory results taken from ChEMBL document CHEMBL4765233, “From Lead to Drug Candidate: Optimization of 3-(Phenylethynyl)-1H-pyrazolo[3,4-d]pyrimidin-4-amine Derivatives as Agents for the Treatment of Triple Negative Breast Cancer” (J Med Chem, 2016).

How the values were obtained:
[1] = tested on: HepG2; test: Antiproliferative activity against human HepG2 cells assessed as reduction in cell viability incubated for 72 hrs by MTT assay; type: ADME, cell-based; settings: HepG2, 72 h
[2] = tested on: MDA-MB-231; test: Antiproliferative activity against human MDA-MB-231 cells assessed as reduction in cell viability incubated for 72 hrs by MTT assay; type: functional, cell-based; settings: MDA-MB-231, 72 h
In short: (§1)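 MTT viability assay. ATCC cell lines were grown in designated medium with 10% FBS at 37 °C, 5% CO2. Cells seeded at 1500−30000 per well and incubated 24 h, then exposed to compound (0−10 μg/mL) for 72 h. MTT added for 2−4 h. Formazan dissolved in DMSO (adherent) or acidified SDS overnight (suspension), absorbance read at 570 nm. Triplicates; IC50 calculated.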

[3] = tested on: MDA-MB-435; test: Antiproliferative activity against human MDA-MB-435 cells assessed as reduction in cell viability incubated for 72 hrs by MTT assay; type: functional, cell-based; settings: MDA-MB-435, 72 h; in short: as §1

IC50 [1] [µM] | IC50 [2] [µM] | IC50 [3] [µM] | Structure (SMILES)
> 10 | 0.36 | 0.238 | CCn1nc(C#Cc2cc(C(=O)Nc3cccc(C(F)(F)F)c3)ccc2C)c2c(N)ncnc21
> 10 | 0.947 | 0.334 | CN1CCC(n2nc(C#Cc3cc(NC(=O)Nc4cccc(C(F)(F)F)c4)ccc3Cl)c3c(N)ncnc32)CC1
> 10 | 0.059 | 0.02 | Cc1ccc(NC(=O)c2cccc(C(C)(C)C)c2)cc1C#Cc1nn(C2CCN(C)CC2)c2ncnc(N)c12
> 10 | 0.188 | 0.082 | Cc1ccc(NC(=O)c2cc(C(C)(C)C)on2)cc1C#Cc1nn(C2CCN(C)CC2)c2ncnc(N)c12
> 10 | 0.812 | 2.07 | Cc1ccc(NC(=O)c2cccc(F)c2)cc1C#Cc1nn(C2CCN(C)CC2)c2ncnc(N)c12
> 10 | 0.133 | 0.422 | Cc1cccc(C(=O)Nc2ccc(C)c(C#Cc3nn(C4CCN(C)CC4)c4ncnc(N)c34)c2)c1
> 10 | 0.023 | 0.319 | Cc1ccc(NC(=O)c2ccc(Cl)c(C(F)(F)F)c2)cc1C#Cc1nn(C[C@@H](C)CO)c2ncnc(N)c12
> 10 | 0.749 | 0.135 | CN1CCC(n2nc(C#Cc3cc(C(=O)Nc4cccc(C(F)(F)F)c4)ccc3Cl)c3c(N)ncnc32)CC1
> 10 | 0.101 | 0.285 | COc1cccc(C(=O)Nc2ccc(C)c(C#Cc3nn(C4CCN(C)CC4)c4ncnc(N)c34)c2)c1
6 | 0.597 | 0.14 | CN1CCC(n2nc(C#Cc3cccc(NC(=O)c4cccc(C(F)(F)F)c4)c3)c3c(N)ncnc32)CC1
> 10 | 1.36 | 8.9 | COc1ccc(C(=O)Nc2ccc(C)c(C#Cc3nn(C4CCN(C)CC4)c4ncnc(N)c34)c2)cc1
> 10 | 0.324 | 0.08 | Cc1ccc(NC(=O)c2cc(C(C)(C)C)nn2C)cc1C#Cc1nn(C2CCN(C)CC2)c2ncnc(N)c12
4.6 | 0.013 | 0.044 | Cc1ccc(C(=O)Nc2cccc(C(F)(F)F)c2)cc1C#Cc1nn([C@@H]2CCN(C)C2)c2ncnc(N)c12
> 10 | 1.88 | 3.38 | Cc1ccc(NC(=O)c2cc(C(F)(F)F)cc(Cl)c2F)cc1C#Cc1nn(C2CCN(C)CC2)c2ncnc(N)c12
> 10 | 0.075 | 0.093 | Cc1ccc(NC(=O)c2cccc(OC(F)(F)F)c2)cc1C#Cc1nn(C2CCN(C)CC2)c2ncnc(N)c12
> 10 | 1.69 | 0.343 | CN1CCC(n2nc(C#Cc3cccc(C(=O)Nc4cccc(C(F)(F)F)c4)c3)c3c(N)ncnc32)CC1
> 10 | 0.284 | 0.183 | Cc1ccc(NC(=O)c2ccnc(C(F)(F)F)c2)cc1C#Cc1nn(C2CCN(C)CC2)c2ncnc(N)c12
> 10 | 0.167 | 0.065 | Cc1ccc(NC(=O)c2cncc(C(F)(F)F)c2)cc1C#Cc1nn(C2CCN(C)CC2)c2ncnc(N)c12

IC50 [1] [µM] | IC50 [2] [µM] | IC50 [3] [µM] | Structure (SMILES)
2.6 | 0.085 | 0.063 | Cc1ccc(NC(=O)c2cc(Cl)cc(C(F)(F)F)c2)cc1C#Cc1nn(C2CCN(C)CC2)c2ncnc(N)c12
6.2 | 1.35 | 0.557 | CN1CCC(n2nc(C#Cc3cccc(NC(=O)Nc4cccc(C(F)(F)F)c4)c3)c3c(N)ncnc32)CC1
> 10 | 0.515 | 0.09 | Cc1ccc(NC(=O)Nc2cccc(C(F)(F)F)c2)cc1C#Cc1nn(C2CCN(C)CC2)c2ncnc(N)c12
> 10 | 0.296 | 0.273 | Cc1ccc(NC(=O)c2cccc(C(F)(F)F)c2F)cc1C#Cc1nn(C2CCN(C)CC2)c2ncnc(N)c12
2.7 | 0.201 | 0.117 | Cc1ccc(NC(=O)c2cc(C(F)(F)F)ccc2F)cc1C#Cc1nn(C2CCN(C)CC2)c2ncnc(N)c12
> 10 | 0.509 | 2.47 | Cc1ccc(NC(=O)c2cccc(C(F)(F)F)n2)cc1C#Cc1nn(C2CCN(C)CC2)c2ncnc(N)c12
4.4 | 0.03 | 0.012 | Cc1ccc(NC(=O)c2cccc(C(C)(C)C)c2)cc1C#Cc1nn([C@H]2CC[C@H](O)CC2)c2ncnc(N)c12
> 10 | 0.671 | 1.43 | Cc1ccc(NC(=O)c2cc(F)cc(C(F)(F)F)c2)cc1C#Cc1nn(C2CCN(C)CC2)c2ncnc(N)c12
> 10 | 0.854 | 5.13 | Cc1ccc(NC(=O)c2ccc(C(F)(F)F)cc2)cc1C#Cc1nn(C2CCN(C)CC2)c2ncnc(N)c12
> 10 | 0.034 | 0.073 | Cc1ccc(NC(=O)c2cnc(C(C)(C)C)s2)cc1C#Cc1nn(C[C@@H](C)CO)c2ncnc(N)c12
> 10 | 0.947 | 0.195 | CN1CCC(n2nc(C#Cc3cc(NC(=O)c4cccc(C(F)(F)F)c4)ccc3Cl)c3c(N)ncnc32)CC1
7.1 | 0.051 | 0.094 | Cc1ccc(NC(=O)c2cc(C(F)(F)F)cc(C(F)(F)F)c2)cc1C#Cc1nn(C2CCN(C)CC2)c2ncnc(N)c12
8.3 | 0.048 | 0.123 | Cc1ccc(NC(=O)c2ccc(C)c(C(F)(F)F)c2)cc1C#Cc1nn(C[C@@H](C)CO)c2ncnc(N)c12
3.1 | 0.07 | 0.055 | Cc1ccc(C(=O)Nc2cccc(C(F)(F)F)c2)cc1C#Cc1nn(CC2CCN(C)CC2)c2ncnc(N)c12
3.5 | 0.041 | 0.115 | Cc1ccc(C(=O)Nc2cccc(C(F)(F)F)c2)cc1C#Cc1nn(CC2CCN(C)C2)c2ncnc(N)c12 (stereo not drawn)
9.2 | 0.06 | 0.733 | Cc1ccc(NC(=O)c2cccc(Cl)c2)cc1C#Cc1nn(C2CCN(C)CC2)c2ncnc(N)c12
> 10 | 0.523 | 0.621 | Cc1ccc(NC(=O)c2ccc(F)c(C(F)(F)F)c2)cc1C#Cc1nn(C2CCN(C)CC2)c2ncnc(N)c12

Structure (SMILES) | IC50 [1] [µM] | IC50 [2] [µM] | IC50 [3] [µM]
Cc1ccc(NC(=O)c2cccc(C(F)(F)F)c2)cc1C#Cc1nn(CC2CCN(C)C2)c2ncnc(N)c12 (stereo not drawn) | 4.7 | – | –
Cc1ccc(NC(=O)c2cccc(C(F)(F)F)c2)cc1C#Cc1nn([C@@H]2CCN(C)C2)c2ncnc(N)c12 | 6.6 | – | –
Cc1ccc(NC(=O)c2cccc(C(F)(F)F)c2)cc1C#Cc1nn(CC2CCN(C)CC2)c2ncnc(N)c12 | 3.2 | – | –
